Screening results as filed in PubChem BioAssay.
In the library only some 1.6% were active in any assay of this set; here they are far more common.
HGIII-sPLA2 inh = Blocks human group III sPLA2 activity; QFRET BODIPY PC-A2 liposome hydrolysis, fluorescence; inhibition, % at 12.2 µM; actives 0.56% (n = 370,000); AID 743126;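 active = inhibition above mean plus 3 SD of compounds lying within the high and low control bounds, cut at about 19% in these data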;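 note: 0% = median of test compound wells and 100% = no enzyme DMSO wells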
PLC-gamma1 inh = PLC-gamma1 (human) inhibition, primary screen | purified PLC-gamma1, fluorogenic substrate, fluorescence | inhibition, % at 12.2 µM | actives 0.84% (n = 370,000) | AID 720700; in the data active = inhibition above about 9.5%
procasp3 activ = activates human procaspase-3 | recombinant procaspase-3 D3A, Ac-DEVD-pNA absorbance 405 nm | activation, % at 8.5 µM | actives 0.11% (n = 330,000);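 active = activation above the mean of all tested compounds plus 3 SD, cut at about 21% in these data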;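 note: 0% = DMSO alone and 100% = DMSO wells spiked with extra 5 µM PC-3 D3A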
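Compound: 8.5 µM single point, 0.8% DMSO / Material: Autoprocessing-dead procaspase-3 D3A mutant enzyme / Timing: 1 h preincubation plus 2 h reaction at 25 °C / Medium: Zinc-free HEPES/NaCl buffer with 0.01% Triton X-100 at pH 7.4 / Technique: 405 nm absorbance of p-nitroaniline, reads at 0 and 120 min / Repeats: one well per compound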
PLC-beta3 inh = blocks human PLC-beta3 enzyme activity | inhibition, % at 12.2 µM | AID 720704 | Q01970 | Purified PLC-beta3, fluorogenic substrate, fluorescence | actives 0.18% (n = 370,000);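 note: 0% = median of compound wells on plate and 100% = full blocker control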
procasp7 counter = counter-screen for procaspase-3 activators: activators of human procaspase-7. activation, % at 8.5 µM. actives 0.093% (n = 330,000). recombinant procaspase-7, Ac-DEVD-pNA absorbance 405 nm; D23A/D198A/D206A triple mutant, cannot self-cleave; scale: DMSO 0, 5 µM enzyme 100. AID 463210. P55210;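 active = percent activation above the screen-wide mean plus 3 SD, cut at about 25% in these data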
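Detection: p-Nitroaniline absorbance at 405 nm, read at 0 and 120 min; system: Uncleavable procaspase-7 mutant enzyme; evaluation: % activation from two-timepoint absorbance difference, scaled to controls; times: 1 h enzyme–compound preincubation and 2 h substrate reaction, both 25 °C; buffer or medium: Zinc-free HEPES pH 7.4 with 300 mM NaCl, 0.01% Triton X-100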
PLCgamma1 ctr = counter-screen for PLC-beta3 inhibitors: inhibitors of human PLC-gamma1; inhibition, % at 12.3 µM; shares compounds with PLC-gamma1 inh; AID 743258; purified PLC-gamma1, fluorogenic substrate, fluorescence; actives 3.1% (n = 3,300); in the data active = inhibition above about 9.5%
PLCb3 confirm = confirmation of human PLC-beta3 inhibitors. inhibition, % at 12.3 µM. shares compounds with PLC-gamma1 inh. purified PLC-beta3, fluorogenic substrate fluorescence. actives 1% (n = 3,300)
An asterisk follows results filed as active; / = no result shown. Cut-off read from the data, not from the text of the source, unless noted: active = inhibition above about 11%; inactive = the rest.

SMILES | HGIII-sPLA2 inh | PLC-gamma1 inh | procasp3 activ | PLC-beta3 inh | procasp7 counter | PLCgamma1 ctr | PLCb3 confirm
Cc1ccc(N2C(=O)CC(Cn3nc(C)cc3C)C2=O)cc1 (stereo unspecified) | 0 | 11* | -2 | -1 | 1 | 7 | 1
CCCCNC(=O)C[C@@H]1C[C@@]2(C(=O)OC)CCCCC=C2N(Cc2cccc3ccccc23)C1=O | 13 | 11* | / | -2 | / | -1 | 4
O=C(Nc1ccc(F)c(Cl)c1)c1nsc(Cl)c1Cl | 6 | 11* | -1 | 6 | -3 | -9 | -8
CC[C@]12c3[nH]c4ccc(Cl)cc4c3CCN1C(=O)[C@@H](CC(=O)NCc1ccco1)C[C@@H]2C(=O)N1CCN(C(=O)c2ccco2)CC1 | -5 | -1 | -2 | -4 | -1 | / | /
Cc1ccccc1-c1cc(C(=O)NCc2ccc(OC(F)(F)F)cc2)n(CC2CC(c3cccnc3)=NO2)n1 (stereo unspecified) | -21 | 11* | -2 | 1 | -4 | -3 | -8
O=C1OC[C@H]2CCCC[C@@H](CO)ON12 | 12 | 9.6* | -3 | 2 | 0 | 0 | 0
CCOC(=O)C1(C)CCN1C(=O)c1cccnc1Oc1ccccc1 (stereo unspecified) | -4 | 0 | / | 2 | / | / | /
Cc1ccc2nc(SC(C(=O)Nc3ccc(F)cc3)c3ccccc3)[nH]c2c1 (stereo unspecified) | -29 | 13* | 4 | 6 | -12 | -2 | -8
CN(Cc1ccccc1)C(=O)CN1C(=O)NC2(CCCC2)C1=O | 6 | 0 | 4 | -6 | 10 | / | /
CCCC(=O)OCC(=O)Nc1ccc(N=Nc2ccccc2)cc1 | 1 | 9.6* | -3 | 9 | 1 | 3 | 2
COc1ccc(CN2C(=O)CN=C2Nc2cccc(C)c2C)cc1 | 10 | 9.8* | 17 | 6 | 2 | -4 | -1
Cc1ccccc1CN1CCN(S(=O)(=O)c2cccc3nsnc23)CC1 | -4 | 4 | -10 | -3 | 4 | / | /
O=C(CCn1c(=S)oc2ccccc21)NC1CCCCCCC1 | 6 | 10.0* | 4 | -1 | 10 | -4 | 0
COc1ccc(N2CCN(C(=O)CNC(=O)Cc3ccc(Cl)cc3)CC2)cc1 | 1 | -3 | 4 | -7 | 3 | / | /
CN(C)/C=C1/N=C(c2ccccc2)OC1=O | -2 | 10* | 9 | 10 | -2 | 4 | 10
COc1cccc(C2=NOC(C(=O)Nc3cccnc3Cl)C2)c1 (stereo unspecified) | -5 | 2 | 10 | -24 | -9 | / | /
Cc1ccc(C(=O)Nn2c(C)nc3ccccc3c2=O)cc1C | -1 | -2 | 5 | -4 | 6 | / | /
COc1cccc(C(=O)NC2CC3CCCC(C2)N3CC(=O)Nc2ccccc2)c1 (stereo unspecified) | -16 | 4 | -2 | 8 | 6 | / | /
O=C(O)c1cccc(Cn2c(Cl)c(/C=N/NC(=O)c3ccco3)sc2=O)c1 | 1 | 1 | 1 | -16 | -26 | / | /
O=C(N/N=C/c1cccnc1)c1ccc([N+](=O)[O-])cc1 | 12 | 16* | 10 | 5 | 14 | -2 | 2
O=C(CSc1ccc(F)cc1)NC(=O)NCc1ccccc1 | -3 | 10* | 7 | 1 | 4 | 0 | -4
Cc1ccc(C)c(NC(=O)C(Sc2nc3ccc(C)cc3[nH]2)c2ccccc2)c1 (stereo unspecified) | -29 | -1 | -3 | 4 | 0 | / | /
CCOC(=O)c1csc(NNC=O)n1 | 1 | 1 | 8 | 11* | 4 | -6 | -1
O=C(Nc1ccc(Br)cc1Br)Nc1cccc2[nH]c([C@@H]3O[C@H](CO)[C@@H](O)[C@H](O)[C@H]3O)nc12 | -15 | 0 | / | -2 | / | / | /
O=C(Nc1nc(-c2ccc(F)cc2)cs1)C1CCCO1 (stereo unspecified) | -6 | 12* | 3 | 3 | 11 | -3 | -2
SMILES | HGIII-sPLA2 inh | PLC-gamma1 inh | procasp3 activ | PLC-beta3 inh | procasp7 counter | PLCgamma1 ctr | PLCb3 confirm
CCN1CCCSC1=S | 0 | -1 | / | 1 | / | / | /
O=C(Cc1ccc([N+](=O)[O-])cc1)N/N=C/c1cccnc1 | 5 | 1 | 4 | -5 | 7 | / | /
CCOC(=O)c1csc(NC(=O)CC2CCCC2)n1 | -4 | 1 | -11 | -7 | 8 | / | /
CCC(=O)Nc1nnc(C)s1 | 1 | 10* | / | 6 | / | -3 | 0
O=C(Nc1ccc(Cl)cc1)O[C@@H]1CC[C@@]23CCCN2C(=O)CCC[C@H]3C1 | -8 | 1 | / | -3 | / | / | /
COc1ccc(N2CCN(C(=O)CNC(=O)Cc3ccccc3)CC2)cc1 | 10 | 10* | -4 | -12 | 1 | -5 | -2
C[C@H]1c2cccc(O)c2C(O)=C2C(=O)C3(O)C(O)=C(C(N)=O)C(=O)[C@@H](N(C)C)[C@@H]3[C@@H](O)[C@@H]21 (stereo partly specified) | 15 | -33 | -6 | -45 | -3 | / | /
O=C(CCn1c(=S)oc2ccccc21)N1CCCCC1 | 1 | -2 | 5 | -3 | 16 | / | /
O=C(Cn1nc(-c2ccccc2)c2ccccc21)Oc1ccccc1 | 5 | 13* | / | 2 | / | -4 | -3
CC(=O)NC(CC(=O)NC1CCCCCC1)c1ccccc1 (stereo unspecified) | 0 | 4 | -3 | 7 | 5 | / | /
COc1ccc(NC(=O)C(Sc2nnc(-c3ccncc3)n2-c2ccccc2C)c2ccccc2)cc1Cl (stereo unspecified) | -18 | 11* | -7 | 4 | 3 | 2 | -3
CC1=C(C(=O)OCc2ccc([N+](=O)[O-])cc2)N2C(=O)C(NC(=O)Cc3ccccc3)C2SC1 (stereo unspecified) | -3 | 24* | 8 | 2 | -6 | 24* | 1
COc1ccc(Nc2nc(OC)nc(OC)n2)cc1 | 1 | 0 | -3 | -4 | 3 | / | /
Cc1ccc(CCN2CC(C(=O)NCc3cccnc3)CC2=O)cc1 (stereo unspecified) | 5 | 12* | 2 | 7 | -5 | -2 | -1
C=C1c2cccc(O)c2C(O)=C2C(=O)[C@]3(O)C(O)=C(C(N)=O)C(=O)[C@@H](N(C)C)[C@@H]3[C@@H](O)[C@H]12 | 0 | 15* | 9 | -33 | -17 | -160 | -188
COc1ccc(NC2CCCN(C(=O)CCc3cn[nH]c3)C2)cc1 (stereo unspecified) | 7 | 10* | 3 | -9 | 9 | -3 | 3
O=C(CN1C(=O)NC2(CCCC2)C1=O)N1CCCSC1=Nc1ccccc1 | 2 | 7 | / | -7 | / | / | /
CCC1CCCCN1C(=O)/C=C/c1ccc2c(c1)OCO2 (stereo unspecified) | 8 | -6 | 12 | -15 | 14 | / | /
